Laboratory results as given in ChEMBL document CHEMBL1799921, “3-(1,3,4-Thiadiazole-2-yl)quinoline derivatives: synthesis, characterization and anti-microbial activity” (Eur J Med Chem, 2011).
≈ marks a conversion by molar mass, not a printed value.

Columns and labels:
Staphylococcus aureus [1] = assay: Antibacterial activity against Staphylococcus aureus measured at MIC after 18 hrs by halo zone test; assay type: functional
Method in brief: (§1)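 Disk diffusion. Strains subcultured 18 h at 37 °C in BHI, then suspended in saline by McFarland to about 10⁵ CFU/mL. Suspension mixed 1:1 with antibiotic agar at 40 °C and plated. 6.0 mm paper disks loaded with dilutions from a DMSO stock (1 mg per 100 of DMSO). Incubated 18 h at 36 °C. Inhibition zone (mm) measured at the MIC. Amoxicillin and DMSO disks as controls.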

[2] = Cytotoxicity against rat H9c2 cells assessed as cell viability at 1.57 to 200 mg/mL after 48 hrs by MTT assay; assay type: cell-based; settings: read-out: Activity
Method in brief: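 Subconfluent H9c2 cardiac myoblasts treated with increasing concentrations for 48 h at 37 °C in 5% CO₂, alongside untreated cells. Then washed in PBS and given MTT (5 mg/mL) for 45 min at 37 °C. Crystals dissolved in acid isopropanol, absorbance read at 570 nm. Viability is absorbance of treated relative to untreated cells. Triplicate. DMSO and amoxicillin controls.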

Escherichia coli [3] = assay: Antibacterial activity against Escherichia coli measured at MIC after 18 hrs by halo zone test; assay type: functional; method in brief: as §1
Streptococcus pyogenes [4] = assay: Antibacterial activity against Streptococcus pyogenes measured at MIC after 18 hrs by halo zone test; assay type: functional; method in brief: as §1
Salmonella typhimurium [5] = assay: Antibacterial activity against Salmonella Typhimurium measured at MIC after 18 hrs by halo zone test; assay type: functional, Salmonella enterica subsp. enterica serovar Typhimurium; method in brief: as §1
Staphylococcus aureus [6] = assay: Antibacterial activity against Staphylococcus aureus after 18 hrs by macro-dilution test; assay type: functional
Method in brief: (§2)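 Tube macro-dilution. Compounds in DMSO serially diluted to final […]. 24 h old inoculum added to each tube. Standard inoculum […]. Incubated 18 h at 37 °C. MIC is the lowest concentration with no visible growth, read visually. DMSO negative and amoxicillin positive controls.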

Streptococcus pyogenes [7] = assay: Antibacterial activity against Streptococcus pyogenes after 18 hrs by macro-dilution test; assay type: functional; method in brief: as §2
Salmonella typhimurium [8] = assay: Antibacterial activity against Salmonella Typhimurium after 18 hrs by macro-dilution test; assay type: functional, Salmonella enterica subsp. enterica serovar Typhimurium; settings: Salmonella enterica; method in brief: as §2
Escherichia coli [9] = assay: Antibacterial activity against Escherichia coli after 18 hrs by macro-dilution test; assay type: functional; method in brief: as §2
[10] = in the assay text read “1.57 to 200 ug/mL” for “1.57 to 200 mg/mL”

| SMILES | inhibition zone (IZ) (Staphylococcus aureus [1]) | viability at 48 h [2, 10] | inhibition zone (IZ) (Escherichia coli [3]) | inhibition zone (IZ) (Streptococcus pyogenes [4]) | inhibition zone (IZ) (Salmonella typhimurium [5]) | MIC (Staphylococcus aureus [6]) | MIC (Streptococcus pyogenes [7]) | MIC (Salmonella typhimurium [8]) | MIC (Escherichia coli [9]) | viability at 48 h [2] |
| --- | --- | --- | --- | --- | --- | --- | --- | --- | --- | --- |
| CC(=O)N(C1=NN(C(C)=O)C(c2cc3cccc(Cl)c3nc2Cl)S1)c1ccccc1C (stereo not drawn) | 19.76 mm | > 80% | 15.59 mm | 13.84 mm | 16.86 mm | 16 µg/mL (≈ 33.8 µM) | 64 µg/mL (≈ 135 µM) | 32 µg/mL (≈ 67.6 µM) | 32 µg/mL (≈ 67.6 µM) |  |
| CC(=O)N(C1=NN(C(C)=O)C(c2cc3cccc(Cl)c3nc2Cl)S1)c1ccc([N+](=O)[O-])cc1 (stereo not drawn) | 19.81 mm | > 80% | 12.56 mm | 16.32 mm | 17.25 mm | 32 µg/mL (≈ 63.4 µM) | 64 µg/mL (≈ 127 µM) | 32 µg/mL (≈ 63.4 µM) | 32 µg/mL (≈ 63.4 µM) |  |
| CC(=O)N1N=C(N(C(C)=O)C2CCCC2)SC1c1cc2ccccc2nc1Cl (stereo not drawn) | 20.63 mm | > 80% | 19.79 mm | 19.93 mm | 18.6 mm | 32 µg/mL (≈ 76.8 µM) | 32 µg/mL (≈ 76.8 µM) | 32 µg/mL (≈ 76.8 µM) | 64 µg/mL (≈ 154 µM) |  |
| CC(=O)N1N=C(N(C(C)=O)C2CCCCC2)SC1c1cc2ccccc2nc1Cl (stereo not drawn) | 14.03 mm |  | 15.63 mm | 17.38 mm | 14.59 mm | 256 µg/mL (≈ 594 µM) | 256 µg/mL (≈ 594 µM) | 64 µg/mL (≈ 149 µM) | 128 µg/mL (≈ 297 µM) |  |
| CC(=O)N1N=C(N(C(C)=O)C2CCCCCCC2)SC1c1cc2ccccc2nc1Cl (stereo not drawn) | 14.57 mm |  | 17.86 mm | 14.33 mm | 18.82 mm | 128 µg/mL (≈ 279 µM) | 128 µg/mL (≈ 279 µM) | 64 µg/mL (≈ 139 µM) | 256 µg/mL (≈ 558 µM) |  |
| CC(=O)N(C1=NN(C(C)=O)C(c2cc3ccccc3nc2Cl)S1)c1ccccc1C (stereo not drawn) | 15.66 mm | > 80% | 15.84 mm | 17.14 mm | 16.06 mm | 32 µg/mL (≈ 72.9 µM) | 16 µg/mL (≈ 36.5 µM) | 32 µg/mL (≈ 72.9 µM) | 32 µg/mL (≈ 72.9 µM) |  |
| CC(=O)N(C1=NN(C(C)=O)C(c2cc3ccccc3nc2Cl)S1)c1cc(F)ccc1F (stereo not drawn) | 17.41 mm |  | 20.13 mm | 14.74 mm | 16.67 mm | 16 µg/mL (≈ 34.7 µM) | 64 µg/mL (≈ 139 µM) | 32 µg/mL (≈ 69.4 µM) | 32 µg/mL (≈ 69.4 µM) | > 80% |
| CC(=O)N(C1=NN(C(C)=O)C(c2cc3ccccc3nc2Cl)S1)c1ccc(C)cc1 (stereo not drawn) | 18.27 mm | > 80% | 16.4 mm | 17 mm | 16.89 mm | 32 µg/mL (≈ 72.9 µM) | 16 µg/mL (≈ 36.5 µM) | 64 µg/mL (≈ 146 µM) | 32 µg/mL (≈ 72.9 µM) |  |
| CC(=O)N(C1=NN(C(C)=O)C(c2cc3ccccc3nc2Cl)S1)c1ccc([N+](=O)[O-])cc1 (stereo not drawn) | 14.29 mm |  | 14.34 mm | 14.92 mm | 17.03 mm | 64 µg/mL (≈ 136 µM) | 64 µg/mL (≈ 136 µM) | 64 µg/mL (≈ 136 µM) | 64 µg/mL (≈ 136 µM) |  |
